The target of assay [1] is T1, Platelet-derived growth factor receptor (Homo sapiens, UniProt P09619+P16234). Put plainly: Inhibition of human PDGF receptor phosphorylation; 0.015-0.025. The class given is protein-complex assay. The procedure, abridged: (§1)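 PDGF receptor from NIH 3T3 cell lysates (cells made quiescent 24 h in 0.5% calf serum), stimulated with 10 ng/mL PDGF for 30 min at 4 °C and immunoprecipitated on Protein A beads. Each compound ran in at least two dose-response assays.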

The target in assay [2] is Epidermal growth factor receptor (Homo sapiens, UniProt P00533). Put plainly: Concentration required to inhibit phosphorylation of isolated human epidermal growth factor tyrosine kinase receptor by 50%.
For assay [3], the target named is T1, Platelet-derived growth factor receptor. Put plainly: Inhibition of human PDGF receptor phosphorylation; 0.1-0.6. Format: protein-complex assay. A digest of the protocol: (§2)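 Receptor from quiescent NIH 3T3 cell lysates (24 h in 0.5% calf serum before lysis), stimulated with 10 ng/mL PDGF for 30 min at 4 °C, then immunoprecipitated with anti-PDGF receptor antibody on Protein A beads. Compound pre-incubated 10 min at 4 °C in 50 mM Tris, 10 mM MnCl2, pH 7.5. At least two dose-response assays per compound.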

For assay [4] the target is unchanged. Put plainly: Inhibition of human PDGF receptor phosphorylation; 0.1-0.25. The class given is protein-complex assay. The procedure, abridged:
as §1

The target is the same in assay [5]. Put plainly: Inhibition of isolated human PDGF receptor phosphorylation. Format: protein-complex assay.
The target is the same in assay [6]. Put plainly: Inhibition of human PDGF receptor phosphorylation; 0.05-0.07. Format: protein-complex assay. A digest of the protocol:
as §1

For assay [7] the target is unchanged. In words: Inhibition of human PDGF receptor phosphorylation; 0.02-0.03. The class given is protein-complex assay. A digest of the protocol: as §1
Assay [8] shares this target. In words: Inhibition of human PDGF receptor phosphorylation; 0.2-0.25. Format: protein-complex assay. A digest of the protocol:
as §1

Assay [9] shares this target. In words: Inhibition of human PDGF receptor phosphorylation; 0.001-0.005. The class given is protein-complex assay. The procedure, abridged:
as §1

For assay [10] the target is unchanged. Put plainly: Inhibition of human PDGF receptor phosphorylation; 0.04-0.08. Format: protein-complex assay. A digest of the protocol: as §1
For assay [11] the target is unchanged. In words: Inhibition of human PDGF receptor phosphorylation; 0.1-0.8. Format: protein-complex assay. A digest of the protocol:
as §1

Assay [12] has the same target. In words: Inhibition of human PDGF receptor phosphorylation; 0.004-0.025. The class given is protein-complex assay. A digest of the protocol: as §1
The target is the same in assay [13]. Put plainly: Inhibition of human PDGF receptor phosphorylation; 1-2. Format: protein-complex assay. The procedure, abridged: as §1
Assay [14] has the same target. In words: Inhibition of human PDGF receptor phosphorylation; 2-8. The class given is protein-complex assay. The procedure, abridged:
as §1

The target is the same in assay [15]. Put plainly: Inhibition of human PDGF receptor phosphorylation; 6-10. The class given is protein-complex assay.
The target is the same in assay [16]. In words: Inhibition of human PDGF receptor phosphorylation; 0.02-0.08. Format: protein-complex assay.
Assay [17] shares this target. In words: Inhibition of human PDGF receptor phosphorylation; 0.1-0.2. Format: protein-complex assay. A digest of the protocol: as §1
Assay [18] shares this target. In words: Inhibition of human PDGF receptor phosphorylation; 0.07-0.15. The class given is protein-complex assay.
Assay [19] has the same target. In words: Inhibition of human PDGF receptor phosphorylation; 0.025-0.03. Format: protein-complex assay. The procedure, abridged:
as §1

The target in assay [20] is cAMP-dependent protein kinase (PKA) (Homo sapiens, UniProt P22694+P17612+P22612). In words: Test for the inhibition of protein kinase A. The class given is protein assay.
Assay [21] addresses T1, Platelet-derived growth factor receptor. Put plainly: Inhibition of human PDGF receptor phosphorylation; 2-10. The class given is protein-complex assay. The procedure, abridged:
as §1

For assay [22] the target is unchanged. In words: Inhibition of human PDGF receptor phosphorylation; 0.03-0.1. Format: protein-complex assay. The procedure, abridged:
as §2

Chain of Epidermal growth factor receptor (P00533 whole entry): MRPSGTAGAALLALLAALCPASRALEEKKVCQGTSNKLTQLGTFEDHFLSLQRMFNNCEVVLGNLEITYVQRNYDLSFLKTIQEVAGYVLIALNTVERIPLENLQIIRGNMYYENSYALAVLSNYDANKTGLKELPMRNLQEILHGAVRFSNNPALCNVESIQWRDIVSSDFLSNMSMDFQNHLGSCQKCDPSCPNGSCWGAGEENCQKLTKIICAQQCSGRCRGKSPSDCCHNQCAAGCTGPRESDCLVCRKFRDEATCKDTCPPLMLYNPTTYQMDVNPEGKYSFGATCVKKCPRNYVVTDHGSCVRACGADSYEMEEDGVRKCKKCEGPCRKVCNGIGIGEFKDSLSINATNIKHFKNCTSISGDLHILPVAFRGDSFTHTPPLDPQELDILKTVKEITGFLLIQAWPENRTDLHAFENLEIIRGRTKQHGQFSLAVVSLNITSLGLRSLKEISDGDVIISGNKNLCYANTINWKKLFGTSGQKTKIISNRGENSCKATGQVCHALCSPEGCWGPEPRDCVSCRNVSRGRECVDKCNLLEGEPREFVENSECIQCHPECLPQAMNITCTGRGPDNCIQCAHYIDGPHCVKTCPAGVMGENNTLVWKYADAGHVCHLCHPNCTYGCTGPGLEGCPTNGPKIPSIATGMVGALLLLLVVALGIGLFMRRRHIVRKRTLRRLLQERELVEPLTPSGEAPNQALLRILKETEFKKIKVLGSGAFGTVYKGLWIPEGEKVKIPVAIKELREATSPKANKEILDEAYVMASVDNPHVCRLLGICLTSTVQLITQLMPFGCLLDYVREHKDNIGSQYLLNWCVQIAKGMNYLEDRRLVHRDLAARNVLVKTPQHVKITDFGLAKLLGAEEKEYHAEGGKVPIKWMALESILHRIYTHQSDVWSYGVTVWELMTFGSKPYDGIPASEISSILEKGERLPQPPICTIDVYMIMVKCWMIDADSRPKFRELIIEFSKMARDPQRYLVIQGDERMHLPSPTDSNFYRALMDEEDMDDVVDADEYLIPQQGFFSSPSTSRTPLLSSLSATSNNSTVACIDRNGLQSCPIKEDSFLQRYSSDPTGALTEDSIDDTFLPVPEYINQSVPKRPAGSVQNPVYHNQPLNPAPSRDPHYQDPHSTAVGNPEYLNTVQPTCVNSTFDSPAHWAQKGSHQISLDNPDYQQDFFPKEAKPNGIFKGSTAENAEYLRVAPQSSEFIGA

Consider `COc1cc2cc(-c3cccc(F)c3)cnc2cc1OC`, for which the IC50 in [1] was 0.025 µM; in assay [2], greater than 20 µM.
For the molecule `COc1cc2cc(-c3c[nH]c4ccccc34)cnc2cc1OC`, the IC50 was 0.6 µM in assay [3] and greater than 20 µM in assay [2].
In the case of `COc1ccc(-c2cnc3cc(OC)c(OC)cc3c2)s1`, the IC50 in [2] is greater than 20 µM; in [4], 0.25 µM.
With `COc1cc2cc(N)cnc2cc1OC`, the IC50 in assay [5] is greater than 50 µM; in assay [2], greater than 20 µM.
As for `COc1ccc2ncc(-c3ccsc3)cc2c1`, the IC50 in [2] was greater than 20 µM; in assay [6], 0.07 µM.
With `COc1ccc2cc(-c3cccnc3)cnc2c1OC`, the IC50 in assay [5] was greater than 50 µM; in assay [2] it was greater than 25 µM.
For the molecule `COc1cc2cc(-c3ccc(O)cc3)cnc2cc1OC`, the IC50 in assay [7] is 0.03 µM; in assay [2] it was greater than 20 µM.
`Cc1ccc(C)c2ncc(-c3ccsc3)cc12`: the concentration for half-maximal inhibition (IC50) in [5] was greater than 50 µM; in assay [2] it was greater than 20 µM.
Regarding `c1ccc2ncc(-c3ccsc3)cc2c1`, the IC50 in assay [2] was greater than 20 µM; in assay [8], 0.25 µM.
Regarding `Cc1cc(C)c2cc(-c3ccsc3)cnc2c1`, the values for the IC50 in assay [9] and in assay [2] were 0.005 µM and greater than 20 µM, respectively.
`COc1cc2cc(-c3cccs3)cnc2cc1OC`: the IC50 in assay [10] is 0.08 µM; in assay [2], greater than 20 µM.
Turning to `COc1cc2cc(-c3cccnc3)cnc2cc1OC`, the half-inhibitory concentration (IC50) in assay [2] was greater than 25 µM; in assay [11], 0.8 µM.
For the molecule `Fc1cccc2ncc(-c3ccsc3)cc12`, in assay [5], the IC50 is 0.02 µM.
Consider `COc1cc2cc(-c3sccc3Cl)cnc2cc1OC`, for which the IC50 in assay [5] was 1 µM; in [2], greater than 20 µM.
`Fc1ccc2cc(-c3ccsc3)cnc2c1`: the results for the IC50 in assay [2] and in assay [12] were greater than 20 µM and 0.025 µM, respectively.
For `COc1cc2cc(-c3ccc(OCc4ccccc4)cc3)cnc2cc1OC`, the IC50 is greater than 30 µM in [5] and greater than 20 µM in assay [2].
Turning to `COc1cccc(-c2cnc3cc(OC)c(OC)cc3c2)c1`, the values for the IC50 in assay [2] and in assay [13] were greater than 20 µM and 2 µM, respectively.
For the molecule `COc1cc2cc(O)cnc2cc1OC`, the IC50 was no less than 20 µM in assay [5] and greater than 20 µM in assay [2].
For the molecule `c1ccc2ncc(-c3c[nH]c4ccccc34)cc2c1`, the IC50 was greater than 20 µM in assay [2] and 8 µM in [14].
`COc1cc2cc(-c3ccc4ccccc4c3)cnc2cc1OC`: the IC50 in [5] was no less than 20 µM; in assay [2] it was greater than 20 µM.
In the same order, the values of `COc1cc2cc(-c3ccccc3OC)cnc2cc1OC` are 2 µM and greater than 20 µM.
Consider `COc1ccc2cc(-c3c[nH]c4ccccc34)cnc2c1OC`, for which the IC50 was greater than 50 µM in [5] and greater than 20 µM in assay [2].
With `Oc1cc2cc(-c3cccnc3)cnc2cc1O`, the IC50 amounted to 0.5 µM in assay [2] and 10 µM in assay [15].
Turning to `COc1cc2cc(NCc3ccccc3)cnc2cc1OC`, the IC50 in assay [2] was greater than 20 µM; in assay [16], 0.08 µM.
`C(=C\c1cnc2ccccc2c1)/c1ccccc1`: the IC50 in [2] was greater than 20 µM; in assay [17] it was 0.2 µM.
With `COc1cc2cc([N+](=O)[O-])cnc2cc1OC`, the IC50 is greater than 50 µM in assay [5] and greater than 20 µM in assay [2].
`COc1cc2cc(-c3ccccc3)cnc2cc1OC`: the results for the IC50 in assay [2] and in assay [18] were greater than 20 µM and 0.15 µM, respectively.
On to `COc1cc(OC)c2cc(-c3ccsc3)cnc2c1`, for which the IC50 in [19] is 0.03 µM; in [2] it was greater than 20 µM; in assay [20] it was greater than 200 µM.
With `COc1ccc(-c2cnc3cc(OC)c(OC)cc3c2)cc1OC`, the IC50 is 10 µM in assay [21] and greater than 20 µM in [2].
Consider `COc1ccc(/C=C/c2cnc3cc(OC)c(OC)cc3c2)cc1`, for which the IC50 in assay [22] is 0.1 µM; in [2], greater than 20 µM.
As for `COc1cc2cc(-c3cc(OC)c(OC)c(OC)c3)cnc2cc1OC`, the figures for the half-maximal inhibitory concentration (IC50) in [5] and in [2] were greater than 50 µM and greater than 20 µM, respectively.

Source of the values: ChEMBL document CHEMBL1127568, “A new series of PDGF receptor tyrosine kinase inhibitors: 3-substituted quinoline derivatives” (J Med Chem, 1994).
